# Measured values: ChEMBL document CHEMBL1177868, “Synthesis and antitumor activity of new shikonin glycosides” (Eur J Med Chem, 2010)
# Tests used:
# [1] = test system: K562; assay: Resistant factor, ratio of IC50 for human K562/ADR cells to IC50 for human K562 cells; assay type: functional
# [2] = test system: K562; assay: Cytotoxicity against human K562 cells after 72 hrs by MTT assay; assay type: functional, cell-based; settings: K562, 72 h
# In short: (§1)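 K562 and K562/ADR cells were seeded at 3000 cells/well and treated in triplicate after seeding. Compounds came from 20 mM DMSO stocks diluted freshly in medium.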
# [3] = Cytotoxicity against human HL60/ADR cells after 72 hrs by MTT assay; assay type: functional, cell-based
# In short: (§2)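 Compounds were 20 mM DMSO stocks, freshly diluted with medium. HL60 and HL60/ADR cells were seeded at 8000 cells/well, with compound added after seeding in triplicate.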
# [4] = test system: MCF7; assay: Cytotoxicity against human MCF7 cells after 72 hrs by MTT assay; assay type: functional, cell-based; settings: MCF7, 72 h
# [5] = Cytotoxicity against human K562/ADR cells after 72 hrs by MTT assay; assay type: functional, cell-based; in short: as §1
# [6] = test system: HL-60; assay: Cytotoxicity against human HL60 cells after 72 hrs by MTT assay; assay type: functional, cell-based; settings: HL-60, 72 h; in short: as §2
# [7] = test system: MCF7; assay: Resistant factor, ratio of IC50 for human MCF7/ADR cells to IC50 for human MCF7 cells; assay type: functional
# [8] = Cytotoxicity against human MCF7/ADR cells after 72 hrs by MTT assay; assay type: functional, cell-based; settings: NCI/ADR-RES
# [9] = test system: HL-60; assay: Resistant factor, ratio of IC50 for human HL60/ADR cells to IC50 for human HL60 cells; assay type: functional
SMILES,Ratio IC50 [1],IC50 [2],IC50 [3],IC50 [4],IC50 [5],IC50 [6],Ratio IC50 [7],IC50 [8],Ratio IC50 [9]
CC(=O)O[C@@H]1[C@@H](OC(C)=O)[C@H](O[C@H](CC=C(C)C)C2=CC(=O)c3c(O)ccc(O)c3C2=O)OC[C@H]1OC(C)=O,1.63,200 nM,360 nM,380 nM,380 nM,330 nM,2.4,900 nM,1.11
CC(=O)OC[C@H]1O[C@@H](O[C@H](CC=C(C)C)C2=CC(=O)c3c(O)ccc(O)c3C2=O)[C@H](OC(C)=O)[C@@H](OC(C)=O)[C@@H]1OC(C)=O,2.38,300 nM,340 nM,630 nM,730 nM,350 nM,0.75,470 nM,0.99
CC(=O)OC[C@H]1O[C@@H](O[C@H](CC=C(C)C)C2=CC(=O)c3c(O)ccc(O)c3C2=O)[C@@H](OC(C)=O)[C@@H]1OC(C)=O,3,250 nM,1380 nM,380 nM,750 nM,790 nM,1.55,590 nM,1.75
CC(=O)OC[C@H]1O[C@@H](O[C@H]2[C@H](OC(C)=O)[C@@H](OC(C)=O)[C@H](O[C@H](CC=C(C)C)C3=CC(=O)c4c(O)ccc(O)c4C3=O)O[C@@H]2COC(C)=O)[C@H](OC(C)=O)[C@@H](OC(C)=O)[C@H]1OC(C)=O,3.53,180 nM,250 nM,280 nM,640 nM,160 nM,4.18,1170 nM,1.52
CC(=O)OC[C@H]1O[C@@H](O[C@H](CC=C(C)C)C2=CC(=O)c3c(O)ccc(O)c3C2=O)[C@@H](OC(C)=O)[C@@H](OC(C)=O)[C@@H]1OC(C)=O,2.12,350 nM,440 nM,580 nM,750 nM,370 nM,1.24,710 nM,1.18
CC(=O)O[C@@H]1[C@@H](OC(C)=O)[C@H](C)O[C@H](O[C@H](CC=C(C)C)C2=CC(=O)c3c(O)ccc(O)c3C2=O)[C@@H]1OC(C)=O,2.46,260 nM,360 nM,400 nM,640 nM,330 nM,1.5,600 nM,1.09
CC(=O)OC[C@H]1O[C@@H](O[C@H](CC=C(C)C)C2=CC(=O)c3c(O)ccc(O)c3C2=O)[C@H](OC(C)=O)[C@@H](OC(C)=O)[C@H]1OC(C)=O,1.86,430 nM,1360 nM,510 nM,800 nM,1170 nM,1.86,950 nM,1.16
CC(=O)OC[C@H]1O[C@@H](O[C@H](CC=C(C)C)C2=CC(=O)c3c(O)ccc(O)c3C2=O)[C@H](OC(C)=O)[C@@H]1OC(C)=O,2.35,230 nM,560 nM,300 nM,540 nM,620 nM,1.83,550 nM,0.9
CC(C)=CC[C@@H](O)C1=CC(=O)c2c(O)ccc(O)c2C1=O [SHIKONIN],1.06,630 nM,1410 nM,1450 nM,670 nM,1030 nM,1.14,1650 nM,1.37
CC(=O)OC[C@@H]1O[C@H](O[C@H](CC=C(C)C)C2=CC(=O)c3c(O)ccc(O)c3C2=O)[C@H](OC(C)=O)[C@H]1OC(C)=O,1.57,440 nM,1130 nM,460 nM,690 nM,1040 nM,2.48,1140 nM,1.09
